Our source for the Activity, inhibition and viability values is ChEMBL document CHEMBL1148167, “Isolation of a dihydrobenzofuran lignan from South American dragon's blood (Croton spp.) as an inhibitor of cell proliferation” (J Nat Prod, 1993).

Data set [1] concerns HUVEC. Put plainly: Cytotoxicity against HUVEC cell at 250 ug/ml after 6 days. The format is cell-based. The following applies: human, 144 h. In a few lines:
(§1)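 HUVEC (passage 2–4) seeded at 4×10^3 cells/well in medium 199 with 20% human adult serum; after 8 h washed twice, then exposed to medium 199 with 5% human adult serum ± sample. Samples were 0.5% stocks in 33% PEG 400, diluted into the medium. Growth was scored microscopically every other day for 6 days against 5% serum (negative) and 30% serum (positive) controls.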

The test system of data set [2] is HUVEC. Put plainly: Induction of HUVEC cell proliferation at 50 ug/ml after 6 days. The following applies: Homo sapiens. Type of data set: functional, cell-based. In a few lines:
as §1

Data set [3] relates to HUVEC. Description: Effect on HUVEC cells proliferation assessed as inhibition of [3H]thymidine incorporation at 0.4883 ug/ml after 90 hrs by liquid scintillation counting. The following applies: Homo sapiens. Type of data set: functional. In a few lines: (§2)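 HUVEC seeded at 10×10^3 cells/well, washed after 6 h, then exposed 90 h to twofold dilutions in medium 199 with 2% human adult serum. Pulsed 6 h with 1 μCi [3H]thymidine, TCA-fixed, lysed in 0.1% SDS/0.2 N NaOH, scintillation counted. Incorporation per cell (cpm/cells counted) relative to untreated control gave % inhibition.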

In data set [4] the test system is HUVEC. Description: Effect on HUVEC cells proliferation assessed as [3H]thymidine incorporation at 15.625 ug/ml after 90 hrs by liquid scintillation counting relative to negative control. The format is functional, Homo sapiens. In outline:
(§3)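 HUVEC seeded at 10×10^3 cells/well in medium 199 with 20% human adult serum. After 6 h, washed, then given twofold sample dilutions in medium 199 with 2% human adult serum, 37°, 5% CO2, 90 h. Then 1 μCi [3H]thymidine/well for 6 h. TCA-fixed, DNA solubilized in SDS/NaOH at 60° for 2 h, scintillation counted. cpm/cell expressed as % of untreated control.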
A general note: Dividing cells build labelled thymidine or BrdU into new DNA.

Data set [5] relates to HUVEC. Put plainly: Effect on HUVEC cells proliferation assessed as inhibition of [3H]thymidine incorporation at 15.625 ug/ml after 90 hrs by liquid scintillation counting. Type of data set: functional. The following applies: Homo sapiens. In outline:
as §2

Data set [6] deals with HUVEC. Description: Effect on HUVEC cells proliferation assessed as viable cells at 7.8125 ug/ml after 90 hrs relative to negative control. The following applies: Homo sapiens, read-out: Activity. Type of data set: functional. In a few lines:
(§4)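 HUVEC seeded at 10×10^3 cells/well in 20% serum medium. After 6 h, washed and exposed to twofold sample dilutions (250 down to 0.49 μg/ml) in medium 199 with 2% human adult serum for 90 h plus a 6 h thymidine pulse. Cells counted under an inverted microscope after TCA fixation, as % of untreated control.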

The test system of data set [7] is HUVEC. Put plainly: Effect on HUVEC cells proliferation assessed as viable cells at 15.625 ug/ml after 90 hrs relative to negative control. Type of data set: functional. The conditions noted are these: Homo sapiens, read-out: Activity. In outline:
as §4

For data set [8], the system named is HUVEC. Put plainly: Effect on HUVEC cells proliferation assessed as inhibition of [3H]thymidine incorporation at 0.9766 ug/ml after 90 hrs by liquid scintillation counting. The format is functional. The following applies: Homo sapiens. In a few lines:
as §2

The test system of data set [9] is HUVEC. Put plainly: Effect on HUVEC cells proliferation assessed as viable cells at 125 ug/ml after 90 hrs relative to negative control. The format is functional. The following applies: Homo sapiens, read-out: Activity. In outline: as §4
The test system of data set [10] is HUVEC. Description: Effect on HUVEC cells proliferation assessed as [3H]thymidine incorporation at 31.25 ug/ml after 90 hrs by liquid scintillation counting relative to negative control. Type of data set: functional, Homo sapiens. In a few lines: as §3
Data set [11] has as its system HUVEC. Put plainly: Effect on HUVEC cells proliferation assessed as [3H]thymidine incorporation at 0.4883 ug/ml after 90 hrs by liquid scintillation counting relative to negative control. Type of data set: functional, Homo sapiens. In a few lines: as §3
The test system of data set [12] is HUVEC. Description: Effect on HUVEC cells proliferation assessed as [3H]thymidine incorporation at 3.9062 ug/ml after 90 hrs by liquid scintillation counting relative to negative control. The format is functional, Homo sapiens. In outline:
as §3

In data set [13] the test system is HUVEC. Description: Effect on HUVEC cells proliferation assessed as viable cells at 3.9062 ug/ml after 90 hrs relative to negative control. The format is functional. The conditions noted are these: Homo sapiens, read-out: Activity. In a few lines:
as §4

Data set [14] deals with HUVEC. Description: Effect on HUVEC cells proliferation assessed as viable cells at 0.9766 ug/ml after 90 hrs relative to negative control. Type of data set: functional. The following applies: Homo sapiens, read-out: Activity. In a few lines: as §4
For data set [15], the system named is HUVEC. Put plainly: Effect on HUVEC cells proliferation assessed as inhibition of [3H]thymidine incorporation at 3.9062 ug/ml after 90 hrs by liquid scintillation counting. Type of data set: functional. The following applies: Homo sapiens. In a few lines:
as §2

Data set [16] concerns HUVEC. Description: Effect on HUVEC cells proliferation assessed as [3H]thymidine incorporation at 62.5 ug/ml after 90 hrs by liquid scintillation counting relative to negative control. Type of data set: functional, Homo sapiens. In outline:
as §3

The subject of data set [17] is HUVEC. Description: Induction of HUVEC cell proliferation at 2.5 ug/ml after 6 days. The conditions noted are these: Homo sapiens. The format is functional, cell-based. In a few lines:
as §1

Data set [18] has as its system HUVEC. Put plainly: Effect on HUVEC cells proliferation assessed as viable cells at 62.5 ug/ml after 90 hrs relative to negative control. Type of data set: functional. The conditions noted are these: Homo sapiens, read-out: Activity. In a few lines:
as §4

The test system of data set [19] is HUVEC. Put plainly: Effect on HUVEC cells proliferation assessed as viable cells at 31.25 ug/ml after 90 hrs relative to negative control. Type of data set: functional. The following applies: Homo sapiens, read-out: Activity. In a few lines:
as §4

The subject of data set [20] is HUVEC. Put plainly: Effect on HUVEC cells proliferation assessed as viable cells at 1.9531 ug/ml after 90 hrs relative to negative control. The format is functional. The conditions noted are these: Homo sapiens, read-out: Activity. In outline:
as §4

Data set [21] concerns HUVEC. Put plainly: Effect on HUVEC cells proliferation assessed as [3H]thymidine incorporation at 0.9766 ug/ml after 90 hrs by liquid scintillation counting relative to negative control. Type of data set: functional, Homo sapiens. In a few lines: as §3
Data set [22] deals with HUVEC. Put plainly: Effect on HUVEC cells proliferation assessed as inhibition of [3H]thymidine incorporation at 62.5 ug/ml after 90 hrs by liquid scintillation counting. The following applies: Homo sapiens. The format is functional. In a few lines:
as §2

Data set [23] concerns HUVEC. Description: Effect on HUVEC cells proliferation assessed as [3H]thymidine incorporation at 125 ug/ml after 90 hrs by liquid scintillation counting relative to negative control. The format is functional, Homo sapiens. In a few lines: as §3
For data set [24], the system named is HUVEC. Put plainly: Effect on HUVEC cells proliferation assessed as [3H]thymidine incorporation at 7.8125 ug/ml after 90 hrs by liquid scintillation counting relative to negative control. Type of data set: functional, Homo sapiens. In a few lines: as §3
Data set [25] has as its system HUVEC. Description: Effect on HUVEC cells proliferation assessed as [3H]thymidine incorporation at 1.9531 ug/ml after 90 hrs by liquid scintillation counting relative to negative control. Type of data set: functional, Homo sapiens. In a few lines: as §3
Data set [26] deals with HUVEC. Put plainly: Effect on HUVEC cells proliferation assessed as inhibition of [3H]thymidine incorporation at 1.9531 ug/ml after 90 hrs by liquid scintillation counting. The format is functional. The following applies: Homo sapiens. In a few lines:
as §2

In data set [27] the test system is HUVEC. Description: Effect on HUVEC cells proliferation assessed as inhibition of [3H]thymidine incorporation at 7.8125 ug/ml after 90 hrs by liquid scintillation counting. The format is functional. The following applies: Homo sapiens. In outline: as §2
For data set [28], the system named is HUVEC. Put plainly: Effect on HUVEC cells proliferation assessed as inhibition of [3H]thymidine incorporation at 125 ug/ml after 90 hrs by liquid scintillation counting. Type of data set: functional. The following applies: Homo sapiens. In outline: as §2
For data set [29], the system named is HUVEC. Put plainly: Effect on HUVEC cells proliferation assessed as inhibition of [3H]thymidine incorporation at 31.25 ug/ml after 90 hrs by liquid scintillation counting. The format is functional. The following applies: Homo sapiens. In outline: as §2
Data set [30] has as its system HUVEC. Description: Effect on HUVEC cells proliferation assessed as viable cells at 250 ug/ml after 90 hrs relative to negative control. The format is functional. The following applies: Homo sapiens, read-out: Activity. In a few lines:
as §4

Data set [31] relates to HUVEC. Put plainly: Effect on HUVEC cells proliferation assessed as viable cells at 0.4883 ug/ml after 90 hrs relative to negative control. The format is functional. The conditions noted are these: Homo sapiens, read-out: Activity. In outline: as §4
Data set [32] has as its system HUVEC. Put plainly: Cytotoxicity against HUVEC cell at 2.5 ug/ml after 6 days. The following applies: human, 144 h. The format is cell-based. In a few lines:
(§5)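 HUVEC (passages 2–4) seeded at 4×10^3 cells/well in medium 199 with 20% human adult serum, washed after 8 h, then given medium 199 with 5% human adult serum ± sample (from 0.5% stocks in PEG 400 33%). Growth was scored microscopically every other day for 6 days against 5% serum (negative) and 30% serum (positive) controls, with toxicity graded.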

The subject of data set [33] is HUVEC. Put plainly: Cytotoxicity against HUVEC cell at 25 ug/ml after 6 days. The format is cell-based. The following applies: human, 144 h. In outline: as §5
In data set [34] the test system is HUVEC. Put plainly: Induction of HUVEC cell proliferation at 0.25 ug/ml after 6 days. Type of data set: functional, cell-based. The conditions noted are these: Homo sapiens. In a few lines: as §1
In data set [35] the test system is HUVEC. Description: Cytotoxicity against HUVEC cell at 5 ug/ml after 6 days. Type of data set: cell-based. The conditions noted are these: human, 144 h. In outline:
as §5

Calls of active or inactive are those of the source. The calls are words filed in the database; no cut-off is given here.

On to `COc1ccc([C@H]2Oc3c(O)cc(CCCO)cc3[C@@H]2CO)cc1OC`, for which the Activity result in data set [1] was “Toxic”. In data set [2], the outcome was inactive.
As usually defined, the inhibition is the relative decrease from the control value, in per cent. For the compound `COc1ccc([C@H]2Oc3c(OC)cc(CCCO)cc3[C@@H]2CO)cc1OC`, the inhibition at 0.4883 µg/mL in data set [3] is -1%. The Activity is 13% in data set [4]; 7% in data set [10]; 101% in data set [11]; 29% in data set [12]; “Toxic” in data set [1]; 2% in [16]. Moreover, the Activity in data set [21] was 68%; in data set [23] it was 3%; in data set [24], 21%; in data set [25], 52%. The inhibition at 15.625 µg/mL in data set [5] was found to be 87%. The viability at 7.8125 µg/mL in data set [6] turned out to be 123%. The viability at 15.625 µg/mL in data set [7] worked out at 169%. In addition, the inhibition at 0.9766 µg/mL in data set [8] came to 32%. Besides, the viability at 125 µg/mL in [9] worked out at 46%. Besides, the viability at 3.9062 µg/mL in data set [13] amounted to 123%. Besides, in [14], the viability at 0.9766 µg/mL amounted to 108%. Moreover, the inhibition at 3.9062 µg/mL in [15] stood at 71%. Moreover, the outcome in data set [17] was inactive. The viability at 62.5 µg/mL in data set [18] worked out at 231%. The viability at 31.25 µg/mL in data set [19] came out at 185%. Also, the viability at 1.9531 µg/mL in [20] turned out to be 123%. Besides, the inhibition at 62.5 µg/mL in data set [22] amounted to 98%. In addition, in [26], the inhibition at 1.9531 µg/mL came to 48%. For the same compound, the inhibition at 7.8125 µg/mL in data set [27] was 79%. Besides, the inhibition at 125 µg/mL in [28] worked out at 97%. The inhibition at 31.25 µg/mL in [29] was 93%. In addition, the viability at 250 µg/mL in [30] was 0%. Moreover, in data set [31], the viability at 0.4883 µg/mL was found to be 108%.
Regarding `COc1ccc2c(=O)oc3c(OC)cc(CCN(C)C)c4c(=O)oc1c2c34` [TASPINE], the Activity result in data set [32], in [33] and in data set [35] was “Toxic” throughout. For the same compound, the result in data set [34] was inactive.
